An excerpt weighted towards active compounds, which were near 2.3% of everything screened.
TRPC4 inh = inhibitors of mouse TRPC4 channel, primary screen, Fluo4 calcium, HEK293 TRPC4beta/mu-opioid cells. Short transient receptor potential channel 4 (Mus musculus), Q9QUQ5. DAMGO-evoked Fluo4 calcium flux; hits give low values. B-score at 10 µM. actives 0.39% (n = 300,000). AID 2247, 2010;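 active means B-score over 3 SD under the library average, no early fluorescence shift, positive overall ratio signal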
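Material: HEK293 cells with stable TRPC4beta plus mu-opioid receptor expression / Probe or stimulus: DAMGO in two steps, submaximal then maximal / Compound: single concentration per test compound / Technique: kinetic Fluo4 fluorescence imaging of calcium influx / Read-out: per-well B score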
TRPC4 PAM = positive allosteric modulators of TRPC4, primary screen, cell-based, mouse TRPC4beta, HEK293 mu-opioid, Fluo-4 calcium; Short transient receptor potential channel 4 (Mus musculus), Q9QUQ5; DAMGO EC20, Fluo-4 Ca2+ flux; hits give high values; B-score at 10 µM; actives 0.42% (n = 310,000); AID 2227, 2009;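 active means B-score of calcium response area above 5 SD of library B-scores, with initial fluorescence ratio within 5 SD of library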;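 further: B-score of integrated fluorescence ratio over time as area under calcium response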
TRPC6 inhibitor = mouse TRPC6 channel inhibitors, primary screen, cell-based, HEK293, membrane potential dye | ACh-evoked depolarization; hits give low values | B-score at 10 µM | actives 1.1% (n = 310,000) | AID 2553, 2010;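 active means B-score under library mean minus 3 SD, initial fluorescence not abnormally high, positive integrated signal ratio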;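 further: B-score derived from integrated fluorescence ratio over the kinetic read; more negative B-score means stronger inhibition of depolarization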
Target sequence (Q61143 whole entry, looked up): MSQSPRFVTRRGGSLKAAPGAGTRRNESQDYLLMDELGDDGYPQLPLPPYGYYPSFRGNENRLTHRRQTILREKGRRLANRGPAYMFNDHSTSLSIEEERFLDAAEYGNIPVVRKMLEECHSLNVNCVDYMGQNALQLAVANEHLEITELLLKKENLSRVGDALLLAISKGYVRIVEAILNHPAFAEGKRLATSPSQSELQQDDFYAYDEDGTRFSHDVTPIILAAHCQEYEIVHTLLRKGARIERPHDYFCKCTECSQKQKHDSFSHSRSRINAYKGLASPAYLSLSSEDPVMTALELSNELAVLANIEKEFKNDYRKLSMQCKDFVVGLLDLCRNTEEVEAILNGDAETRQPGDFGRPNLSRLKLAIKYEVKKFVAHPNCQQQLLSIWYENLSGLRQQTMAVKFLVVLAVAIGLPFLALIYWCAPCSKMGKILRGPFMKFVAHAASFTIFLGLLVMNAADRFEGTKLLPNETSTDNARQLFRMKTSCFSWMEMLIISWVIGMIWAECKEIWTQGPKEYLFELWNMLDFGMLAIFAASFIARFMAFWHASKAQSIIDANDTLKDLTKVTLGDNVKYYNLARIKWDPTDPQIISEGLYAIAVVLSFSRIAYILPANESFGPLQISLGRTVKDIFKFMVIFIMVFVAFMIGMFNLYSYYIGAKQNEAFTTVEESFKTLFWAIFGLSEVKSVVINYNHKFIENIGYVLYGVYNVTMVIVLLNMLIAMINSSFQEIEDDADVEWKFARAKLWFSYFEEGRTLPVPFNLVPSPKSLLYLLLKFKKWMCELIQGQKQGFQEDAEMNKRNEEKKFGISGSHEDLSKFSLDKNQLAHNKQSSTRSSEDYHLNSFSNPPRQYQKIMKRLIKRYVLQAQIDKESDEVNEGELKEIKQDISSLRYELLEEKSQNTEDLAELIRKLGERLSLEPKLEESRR
TRPC4 agonist = activators of mouse TRPC4 channel, primary screen, Fluo4 calcium, HEK293 TRPC4beta/mu-opioid cells | B-score at 10 µM | Short transient receptor potential channel 4 (Mus musculus), Q9QUQ5 | actives 0.49% (n = 310,000) | Fluo4 calcium fluorescence; hits give high values;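 active means B-score above 5 SD of library B-scores, and initial fluorescence ratio not above library mean plus 5 SD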;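 further: positive B-score marks a calcium rise read as TRPC4 activation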
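Material: HEK293 stable line with TRPC4beta plus mu-opioid receptor; technique: Fluo4 calcium-sensitive dye fluorescence, kinetic, 1 Hz baseline; timing: Fluo4 dye loading 45 min at room temperature, 110 s recording; controls: assay buffer as low control, maximal DAMGO as high control; read-out: integrated baseline-normalised fluorescence ratio, converted to per-well B score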
TRPC6 activator = mouse TRPC6 channel activators, primary screen, cell-based, HEK293, membrane potential dye. Short transient receptor potential channel 6 (Mus musculus), Q61143. HEK293-TRPC6 membrane potential dye fluorescence; hits give high values. B-score at 10 µM. actives 0.13% (n = 310,000). AID 2550, 2010;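 active means B-score of the integrated fluorescence ratio above library mean plus 3 SD, and starting fluorescence ratio within library mean plus 5 SD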;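 further: higher score means more depolarization so channel activation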
TRPC4 spec 2 = mouse TRPC4 off-target activity of TRPC6 inhibitors, second screen. shares compounds with TRPC6 inhibitor. HEK293 TRPC4/MOR, membrane potential dye fluorescence; channel activated by saturating DAMGO dose. inhibition, % at 10 µM. actives 42% (n = 920). AID 2776;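 active means compounds whose fluorescence signal differed from control wells by over 3 SD, either direction, in both duplicate plates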
TRPC4 spec = mouse TRPC4 modulation by TRPC6 hits, confirmation, selectivity assay for TRPC6 inhibitor project, cell-based, HEK293 TRPC4/mu-opioid, membrane potential dye | activity change, negative = inhibition, % at 10 µM | shares compounds with TRPC6 inhibitor | actives 61% (n = 920) | membrane potential fluorescence;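 active means rise or fall in signal beyond 3 SD of buffer-only wells in both replicate plates, either sign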;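 further: integrated kinetic ratio of fluorescence range over baseline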
HEK293 MPD ctr 2-1 = nonspecific membrane potential effects, parental HEK293, confirmation, counter-screen for TRPC6 inhibitor project, cell-based, second counter screen. shares compounds with TRPC6 inhibitor. parental HEK293 membrane potential dye fluorescence; maximal acetylcholine challenge after compound addition. signal change vs control, % at 10 µM. actives 31% (n = 920);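 active means membrane potential signal moving either way by over 3 SD of the maximum-effect control, in both duplicate plates, meaning non-specific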
HEK293 MPD ctr-1 = membrane potential modulation in parental HEK293, confirmation, counter-screen for TRPC6 inhibitor project, cell-based; shares compounds with TRPC6 inhibitor; parental HEK293 membrane potential dye fluorescence; membrane potential signal change, % at 10 µM; actives 60% (n = 920); AID 2780, 2010;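 active means membrane potential signal shifting up or down by more than 3 SD of buffer-only wells, on both duplicate plates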
HEK293 MPD ctr-2 = parental HEK293 membrane potential modulation, confirmation, counter-screen for TRPC6 modulator project, cell-based; shares compounds with TRPC6 inhibitor; membrane potential dye fluorescence; membrane potential signal change, % at 10 µM; actives 51% (n = 2,400); AID 488924, 2010;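 active means membrane potential signal moves up or down beyond 5 SD from buffer-only wells, on both duplicate plates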
HEK293 MPD ctr 2-2 = second counter-screen for TRPC6 modulators: effect in parental HEK293 cells; shares compounds with TRPC6 inhibitor; membrane potential dye fluorescence; after compound, maximal acetylcholine stimulation; inhibition, % at 10 µM; actives 14% (n = 2,400);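 active means membrane potential signal drops by more than 5 SD from the mean control signal, in both duplicate plates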;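 further: plate controls were acetylcholine ECmax control wells for no effect and buffer only wells for full effect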
TRPC4/MOR mod = TRPC4 modulation by TRPC6 hit compounds, confirmation, selectivity assay for TRPC6 modulator project, cell-based, HEK293 TRPC4/mu-opioid, membrane potential dye, mouse; percent change from control (negative = decrease, positive = increase), % at 10 µM; shares compounds with TRPC6 inhibitor; membrane potential fluorescence; actives 69% (n = 2,400);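 active means membrane potential signal moved up or down beyond 5 SD of buffer control wells, in both duplicate plates, actives on both sides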;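 further: plate controls were assay buffer wells for no effect and DAMGO maximal-effect wells for full effect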
TRPC4 ctr inh 2 = second check of whether TRPC6 modulators also affect mouse TRPC4. shares compounds with TRPC6 inhibitor. HEK293 TRPC4/mu-opioid, membrane potential dye fluorescence; stimulated with maximal-effect DAMGO. inhibition, % at 10 µM. actives 55% (n = 2,400). AID 488928;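 active means drop in membrane potential signal beyond 5 SD of the control wells in both duplicate plates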;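 further: TRPC4 counter screen for TRPC6 hits run under conditions tuned for TRPC6 not TRPC4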
TRPC6 inh conf = mouse TRPC6 channel inhibitors, confirmation, HEK293 cells, membrane potential dye, duplicate | shares compounds with TRPC6 inhibitor | ACh-evoked depolarization | inhibition, % at 10 µM | actives 43% (n = 3,300) | AID 488960, 2010;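 active means fluorescence ratio falls more than 5 SD below the full-stimulation control mean, in both duplicate runs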;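 further: integrated fluorescence ratio of peak minus minimum over baseline after agonist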
TRPC6 act conf = mouse TRPC6 channel activators, confirmation, HEK293 cells, membrane potential dye, duplicate; HEK293-TRPC6 membrane potential dye fluorescence, FDSS; shares compounds with TRPC6 inhibitor; activation, % at 10 µM; actives 11% (n = 2,800);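 active means ratio signal rise beyond 5 SD above unstimulated control wells' mean, seen in both duplicate runs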;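 further: plate controls were buffer EC0 wells for no effect and acetylcholine ECmax response for full effect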
An asterisk follows results filed as active; i = inactive; · = no result shown.

SMILES | TRPC4 inh | TRPC4 PAM | TRPC6 inhibitor | TRPC4 agonist | TRPC6 activator | HEK293 MPD ctr-2 | HEK293 MPD ctr 2-2 | TRPC4/MOR mod | TRPC4 ctr inh 2 | TRPC6 inh conf | TRPC6 act conf | others
O=C(c1n[nH]c(=O)c2ccccc12)N1CCC2(CC1)OCCO2 | i | i | i | i | i | · | · | · | · | · | ·
CCCCn1c(C)c(C(=O)OCC)c2c(CN3CCCC3)c(O)ccc21 | i | i | -5.44* | i | i | i | i | i | 58.5%* | 47.5%* | i
NCCNc1ccc([N+](=O)[O-])c2cccnc12 | i | 10* | -5.25* | 70* | i | -231.5%* | i | -31.0%* | 50.5%* | 43.0%* | i
C[N+](C)(C)CC#CCN1CCCC1=O | i | i | -5.94* | 86* | i | 103.0%* | 60.5%* | 45.0%* | i | 78.5%* | ·
COc1ccc2ccccc2c1CNCCc1ccccc1 | i | i | -7.84* | i | i | · | · | · | · | 66.4%* | · | TRPC4 spec 2=i;TRPC4 spec=16.1%*;HEK293 MPD ctr 2-1=i;HEK293 MPD ctr-1=5.0%*
C[N+](C)(N)CCOC(=O)C(O)(c1ccccc1)C1CCCCC1 (stereo not drawn) | i | i | -9.56* | i | i | · | · | · | · | 89.0%* | i | TRPC4 spec 2=i;TRPC4 spec=i;HEK293 MPD ctr 2-1=-39.0%*;HEK293 MPD ctr-1=i
CC1(C)C2([N+](=O)[O-])CN3CC1([N+](=O)[O-])CN(C2)C3c1ccccn1 (stereo not drawn) | i | i | i | i | i | · | · | · | · | · | ·
CC(=NCc1ccc2c(c1)OCO2)c1c(O)n(-c2ccc(C)cc2)c(=O)[nH]c1=O | i | i | i | i | i | · | · | · | · | · | ·
CC[N+]12CCC(CC1)C(C(O)(c1ccccc1)c1ccccc1)C2 (stereo not drawn) | i | i | -6.02* | i | i | i | i | i | i | 81.5%* | i
Cc1ccc(C2CC3CCC(C2)N3Cc2ccccc2F)cc1 (stereo not drawn) | i | i | i | i | 13.4* | 127.0%* | i | 49.0%* | 42.5%* | i | 57.5%*
CC[N+](CC)(CC)CCCOC(=O)C(O)(c1ccccc1)C1CCCCC1 (stereo not drawn) | i | i | -11.8* | i | i | · | · | · | · | 97.4%* | i | TRPC4 spec 2=i;TRPC4 spec=i;HEK293 MPD ctr 2-1=-39.5%*;HEK293 MPD ctr-1=i
CN1CC(C(=O)c2ccc(Cl)cc2)C(c2ccc(Cl)cc2Cl)C1 (stereo not drawn) | i | i | i | i | i | · | · | · | · | · | ·
COc1cc(C(C)=O)ccc1OC(=O)N(C)c1ccccc1 | i | i | i | i | i | · | · | · | · | · | ·

Source: PubChem (Johns Hopkins Ion Channel Center)
